System: HEK-293T
Assay: Multiplex assay against HEK293T;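 as to Population Tubulin-Different-Phenotype (%): share of the cells with healthy nuclei that show this phenotype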
Assay type: toxicity, cell-based
Conditions: human
In short: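 Cells stained live at seeding with Hoechst33342, BioTracker Green Microtubule Cytoskeleton Dye, MitoTracker Red and Annexin V Alexa Fluor 680 were imaged on a CQ1 microscope at 37°C and 5% CO2 after compound addition. Their classification by CellPathfinder machine-learning gating ran from Hoechst high-intensity objects versus normal cells, to healthy, pyknosed or fragmented nuclei among normal cells, to mitotic or apoptotic among pyknosed cells. Tubulin, mitochondrial-mass and membrane-permeability phenotypes are per cents of healthy-nucleus cells.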

[1] = 12 h, 1 µM, compound concentration 1 uM, replicate 1
[2] = 12 h, 1 µM, compound concentration 1 uM, replicate 2
[3] = 12 h, 10 µM, compound concentration 10 uM, replicate 1
[4] = 12 h, 10 µM, compound concentration 10 uM, replicate 2
[5] = 24 h, 1 µM, compound concentration 1 uM, replicate 1
[6] = 24 h, 1 µM, compound concentration 1 uM, replicate 2
[7] = 24 h, 10 µM, compound concentration 10 uM, replicate 1
[8] = 24 h, 10 µM, compound concentration 10 uM, replicate 2
[9] = 48 h, 1 µM, compound concentration 1 uM, replicate 1
[10] = 48 h, 1 µM, compound concentration 1 uM, replicate 2
[11] = 48 h, 10 µM, compound concentration 10 uM, replicate 1
[12] = 48 h, 10 µM, compound concentration 10 uM, replicate 2

## CC(Cc1ccc(O)c(O)c1)C(C)Cc1ccc(O)c(O)c1 (stereo unspecified) [NORDIHYDROGUAIARETIC ACID]
[1]
  Population Apoptotic (%): 42%
  Population Fragmented Nuclei (%): 12%
  Population Healthy Nuclei (%): 34%
  Population Hoechst High Intensity Objects (%): 16%
  Population Mitochondria Different-Phenotype (%): 81%
  Population Mitotic Cells (%): 57%
  Population Normal (%): 83%
  Population Pyknosed Nuclei (%): 52%
  Population Tubulin-Different-Phenotype (%): 6%
  Total Cell Count: 150
[2]
  Population Apoptotic (%): 8%
  Population Fragmented Nuclei (%): 6%
  Population Healthy Nuclei (%): 36%
  Population Hoechst High Intensity Objects (%): 5%
  Population Membrane Permeable-Phenotype (%): 2%
  Population Mitochondria Different-Phenotype (%): 28%
  Population Mitotic Cells (%): 91%
  Population Normal (%): 94%
  Population Pyknosed Nuclei (%): 57%
  Population Tubulin-Different-Phenotype (%): 11%
  Total Cell Count: 194
[3]
  Population Apoptotic (%): 33%
  Population Fragmented Nuclei (%): 12%
  Population Healthy Nuclei (%): 49%
  Population Hoechst High Intensity Objects (%): 15%
  Population Membrane Permeable-Phenotype (%): 3%
  Population Mitochondria Different-Phenotype (%): 71%
  Population Mitotic Cells (%): 66%
  Population Normal (%): 84%
  Population Pyknosed Nuclei (%): 37%
  Population Tubulin-Different-Phenotype (%): 2%
  Total Cell Count: 211
[4]
  Population Apoptotic (%): 11%
  Population Fragmented Nuclei (%): 6%
  Population Healthy Nuclei (%): 55%
  Population Hoechst High Intensity Objects (%): 4%
  Population Membrane Permeable-Phenotype (%): 1%
  Population Mitochondria Different-Phenotype (%): 14%
  Population Mitotic Cells (%): 88%
  Population Normal (%): 95%
  Population Pyknosed Nuclei (%): 38%
  Population Tubulin-Different-Phenotype (%): 0%
  Total Cell Count: 254
[5]
  Population Apoptotic (%): 35%
  Population Fragmented Nuclei (%): 12%
  Population Healthy Nuclei (%): 42%
  Population Hoechst High Intensity Objects (%): 12%
  Population Membrane Permeable-Phenotype (%): 1%
  Population Mitochondria Different-Phenotype (%): 46%
  Population Mitotic Cells (%): 64%
  Population Normal (%): 87%
  Population Pyknosed Nuclei (%): 45%
  Population Tubulin-Different-Phenotype (%): 15%
  Total Cell Count: 156
[6]
  Population Apoptotic (%): 18%
  Population Fragmented Nuclei (%): 5%
  Population Healthy Nuclei (%): 48%
  Population Hoechst High Intensity Objects (%): 3%
  Population Membrane Permeable-Phenotype (%): 6%
  Population Mitochondria Different-Phenotype (%): 11%
  Population Mitotic Cells (%): 81%
  Population Normal (%): 96%
  Population Pyknosed Nuclei (%): 46%
  Population Tubulin-Different-Phenotype (%): 12%
  Total Cell Count: 212
[7]
  Population Apoptotic (%): 27%
  Population Fragmented Nuclei (%): 17%
  Population Healthy Nuclei (%): 39%
  Population Hoechst High Intensity Objects (%): 7%
  Population Membrane Permeable-Phenotype (%): 0%
  Population Mitochondria Different-Phenotype (%): 50%
  Population Mitotic Cells (%): 72%
  Population Normal (%): 92%
  Population Pyknosed Nuclei (%): 42%
  Population Tubulin-Different-Phenotype (%): 7%
  Total Cell Count: 192
[8]
  Population Apoptotic (%): 16%
  Population Fragmented Nuclei (%): 8%
  Population Healthy Nuclei (%): 58%
  Population Hoechst High Intensity Objects (%): 3%
  Population Membrane Permeable-Phenotype (%): 1%
  Population Mitochondria Different-Phenotype (%): 4%
  Population Mitotic Cells (%): 83%
  Population Normal (%): 96%
  Population Pyknosed Nuclei (%): 32%
  Population Tubulin-Different-Phenotype (%): 1%
  Total Cell Count: 255
[9]
  Population Apoptotic (%): 21%
  Population Fragmented Nuclei (%): 11%
  Population Healthy Nuclei (%): 68%
  Population Hoechst High Intensity Objects (%): 8%
  Population Membrane Permeable-Phenotype (%): 5%
  Population Mitochondria Different-Phenotype (%): 19%
  Population Mitotic Cells (%): 78%
  Population Normal (%): 91%
  Population Pyknosed Nuclei (%): 20%
  Population Tubulin-Different-Phenotype (%): 14%
  Total Cell Count: 223
[10]
  Population Apoptotic (%): 14%
  Population Fragmented Nuclei (%): 7%
  Population Healthy Nuclei (%): 69%
  Population Hoechst High Intensity Objects (%): 5%
  Population Membrane Permeable-Phenotype (%): 7%
  Population Mitochondria Different-Phenotype (%): 1%
  Population Mitotic Cells (%): 85%
  Population Normal (%): 94%
  Population Pyknosed Nuclei (%): 23%
  Population Tubulin-Different-Phenotype (%): 16%
  Total Cell Count: 312
[11]
  Population Apoptotic (%): 21%
  Population Fragmented Nuclei (%): 21%
  Population Healthy Nuclei (%): 50%
  Population Hoechst High Intensity Objects (%): 11%
  Population Membrane Permeable-Phenotype (%): 7%
  Population Mitochondria Different-Phenotype (%): 5%
  Population Mitotic Cells (%): 78%
  Population Normal (%): 88%
  Population Pyknosed Nuclei (%): 28%
  Population Tubulin-Different-Phenotype (%): 3%
  Total Cell Count: 187
[12]
  Population Apoptotic (%): 14%
  Population Fragmented Nuclei (%): 7%
  Population Healthy Nuclei (%): 67%
  Population Hoechst High Intensity Objects (%): 4%
  Population Membrane Permeable-Phenotype (%): 5%
  Population Mitochondria Different-Phenotype (%): 1%
  Population Mitotic Cells (%): 85%
  Population Normal (%): 95%
  Population Pyknosed Nuclei (%): 25%
  Population Tubulin-Different-Phenotype (%): 1%
  Total Cell Count: 280

Reference: ChEMBL document CHEMBL4689842, “EUbOPEN Chemogenomics Library wave 1” (2021)
